LANA-H2A inh: blocks KSHV LANA binding to histone H2A/H2B. Q9QR71. cell-free LANA-H2A/H2B peptide, fluorescence polarization. inhibition, % (test concentration not listed). AID 2629. hit rate 0.6% among 320,000; in the data active = inhibition mostly above about 10%, no sharp cut-off; inactive = mostly below about 6.7%
Hep lipid drop: modulators of hepatic lipid droplet formation; AML12 mouse hepatocytes, oleate lipid droplets, BODIPY imaging; AID 1656; inhibition, % at 6.5 µM; hit rate 0.4% among 240,000;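 active = lipid droplet intensity inhibited by at least 50%, with more than 500 cells counted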
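System: AML12 hepatocytes (mouse). Probe or stimulus: oleic acid at 100 µM to induce lipid droplet formation. Times: overnight treatment with compound plus oleate. Detection: Image-based BODIPY and DAPI two-channel analysis. Evaluation: percent inhibition of filter-corrected integrated lipid droplet intensity per well.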
TAG inh: inhibitors of triacylglycerol accumulation. H9c2 cells, Nile Red lipid (TAG) fluorescence; cells loaded with 200 µM oleic acid. inhibition, % at 12.5 µM. hit rate 0.66% among 230,000. AID 651582;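 active = pattern-corrected inhibition of lipid staining of at least 50% with the nuclear-stain viability signal not falling by more than 50%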;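 also: 0% = DMSO wells and 100% = triacsin C control wells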
GSK3 alpha inh: blocks human GSK-3 alpha kinase | P49840 | ADP-Glo luminescence, 60 min | inhibition, % at 10 µM | hit rate 0.1% among 320,000;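 active = more than half of replicates show inhibition above 20%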;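 also: GST-tagged GSK-3 alpha with peptide substrate and 25 µM ATP; 0% = DMSO neutral wells and 100% = GW8510 positive control wells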
STK33 kinase inh: inhibitors of human STK33 kinase; Q9BYT3; purified STK33, MBP phosphorylation, ADP-Glo luminescence; inhibition, % at 10 µM; hit rate 0.073% among 320,000;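 active = inhibition at or above 25%, using the most active replicate where run in duplicate; inactive = inhibition below 25%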
Target sequence (Q9BYT3 whole entry, looked up): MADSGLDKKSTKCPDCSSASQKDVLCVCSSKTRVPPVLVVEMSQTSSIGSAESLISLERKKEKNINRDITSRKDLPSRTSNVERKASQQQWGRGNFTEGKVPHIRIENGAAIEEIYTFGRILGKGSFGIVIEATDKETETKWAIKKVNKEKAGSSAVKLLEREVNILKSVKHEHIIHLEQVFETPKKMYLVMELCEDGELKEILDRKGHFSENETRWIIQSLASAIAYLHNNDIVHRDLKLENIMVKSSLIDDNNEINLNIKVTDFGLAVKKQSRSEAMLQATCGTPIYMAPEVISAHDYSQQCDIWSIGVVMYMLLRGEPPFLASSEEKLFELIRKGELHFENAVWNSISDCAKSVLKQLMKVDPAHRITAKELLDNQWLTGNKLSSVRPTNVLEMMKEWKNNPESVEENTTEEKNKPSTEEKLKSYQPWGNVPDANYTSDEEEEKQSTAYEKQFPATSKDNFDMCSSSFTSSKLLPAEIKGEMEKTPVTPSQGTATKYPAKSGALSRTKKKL
GSK3beta inhib: human GSK3beta kinase inhibition. P49841. GST-GSK3beta kinase, ADP-Glo luminescence, 60 min; active compounds read low. activity score (negative = inhibition), % at 10 µM. hit rate 0.038% among 300,000. AID 2097;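 active = more than half of replicate wells score below -50%, meaning over 50% inhibition versus plate controls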;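 also: 0% = median DMSO wells and -100% = median GW8510 positive control wells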
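Assay system: GST-fused GSK3beta enzyme, cell-free / Medium: Tris pH 7.5 buffer with MgCl2, DTT, BSA, heparin / Also added: peptide substrate plus 25 µM ATP (final) / Compound: 10 µM single point / Timing: kinase reaction with compound 60 min at room temperature / Detection: ADP-Glo luminescence / Benchmarks: DMSO neutral wells and GW8510 at 20 µM as positive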
An asterisk follows results filed as active. In the library only some 1.3% were active in any assay of this set; here they are far more common.

What do the screens show for `O=[N+]([O-])c1cccc(/C=N/Nc2nccnc2Cl)c1`?
LANA-H2A inh: 54*; GSK3 alpha inh: 3; STK33 kinase inh: 3; GSK3beta inhib: -2

What do the screens show for `Cn1cc(CN2CCN(c3ccccc3)CC2)c2ccccc21`?
LANA-H2A inh: 13*; STK33 kinase inh: 0; GSK3beta inhib: 0

What do the screens show for `CCOC(=O)c1ccc(NC(=O)CSc2nc3ncccc3[nH]2)cc1`?
LANA-H2A inh: -2; Hep lipid drop: 7; GSK3 alpha inh: -2; STK33 kinase inh: 0; GSK3beta inhib: 3

What do the screens show for `Cc1ccc(S(=O)(=O)c2c(C)nn(C(C)(C)C)c2OC(=O)c2ccco2)cc1`?
LANA-H2A inh: 15*; TAG inh: -2; GSK3 alpha inh: -8; STK33 kinase inh: -1; GSK3beta inhib: 0

What do the screens show for `COc1ccc(C2(C)NC(=O)N(CC(=O)NCc3ccccc3)C2=O)cc1OC` (centres undefined)?
LANA-H2A inh: 25*; Hep lipid drop: -2; GSK3 alpha inh: 0; STK33 kinase inh: -1; GSK3beta inhib: -1

What do the screens show for `CCOc1ccc(N(CC(=O)Nc2cccc(Br)c2)S(C)(=O)=O)cc1`?
LANA-H2A inh: 36*; Hep lipid drop: -6; TAG inh: -2; GSK3 alpha inh: 3; STK33 kinase inh: 0; GSK3beta inhib: 0

What do the screens show for `Cc1cc(C)n(-c2nc(NCCN(C)C)c3c4c(sc3n2)COC(C)(C)C4)n1`?
LANA-H2A inh: 2; Hep lipid drop: 34; TAG inh: 47; GSK3 alpha inh: 7; STK33 kinase inh: 0; GSK3beta inhib: 4

How did CCN(CC)c1ccc2c(-c3ccc(S(=O)(=O)O)cc3S(=O)(=O)[O-])c3ccc(=[N+](CC)CC)cc-3oc2c1 do in these assays?
LANA-H2A inh: 150*; Hep lipid drop: -2; GSK3 alpha inh: 10; STK33 kinase inh: 8; GSK3beta inhib: -11

How did COc1ccc(-c2nc3ccccc3c(=O)[nH]2)cc1 do in these assays?
LANA-H2A inh: -1; Hep lipid drop: 6; GSK3 alpha inh: -1; STK33 kinase inh: 0; GSK3beta inhib: 1

What do the screens show for `COc1ccccc1NS(=O)(=O)c1ccc(C(=O)N2CC(C)OC(C)C2)cc1` (centres undefined)?
LANA-H2A inh: 20*; TAG inh: 7; GSK3 alpha inh: 1; STK33 kinase inh: -1

Results for CCOc1ccc(NC(=S)N2CCC(C(=O)c3ccc(OC)cc3)CC2)cc1 ?
TAG inh: -5

Results for O=C(COc1ccccc1)Nc1nccs1 ?
LANA-H2A inh: 28*; Hep lipid drop: 6; GSK3 alpha inh: 3; STK33 kinase inh: 2; GSK3beta inhib: -6

How did CC(C)Cn1c(=S)[nH]c2cc(C(=O)O)ccc2c1=O do in these assays?
LANA-H2A inh: -21; Hep lipid drop: 18; TAG inh: 3; GSK3 alpha inh: 2; STK33 kinase inh: 1; GSK3beta inhib: 4

How did Cc1cccc(N2C(=O)CN(Cc3cccs3)C2=S)c1 do in these assays?
LANA-H2A inh: active; Hep lipid drop: 9; TAG inh: -5; GSK3 alpha inh: -1; STK33 kinase inh: 0; GSK3beta inhib: -1

What do the screens show for `CCN(CC)Cc1c(C(=O)N/N=C/c2cccnc2)nnn1-c1nonc1N`?
LANA-H2A inh: 3; GSK3 alpha inh: 53*; STK33 kinase inh: -1; GSK3beta inhib: 0

What do the screens show for `CCOc1ccc(C2CC(c3ccccc3C)n3nc(N)nc3N2)cc1` (centres undefined)?
LANA-H2A inh: 33*; Hep lipid drop: 26; TAG inh: 6; GSK3 alpha inh: -2; STK33 kinase inh: -1; GSK3beta inhib: 0

What do the screens show for `COc1ccc(CCN2CC(C(=O)Nc3nnc(Cc4ccccc4)s3)CC2=O)cc1OC` (centres undefined)?
LANA-H2A inh: 11*; TAG inh: 0; GSK3 alpha inh: -1; STK33 kinase inh: 0

Results for CC1(C(=O)NS(=O)(=O)c2ccc(Cl)cc2)CCN1C(=O)C1(c2ccc(Cl)cc2)CC1 (centres undefined) ?
TAG inh: 7

Results for CC1CN(c2ccc([N+](=O)[O-])cc2C(=O)N2CCOCC2)CC(C)N1 (centres undefined) ?
LANA-H2A inh: -4; Hep lipid drop: -6; GSK3 alpha inh: 3; STK33 kinase inh: -1; GSK3beta inhib: 0

What do the screens show for `O=C(NCCCO)c1cc2c([nH]c3ccccc32)c(-c2ccccc2)n1`?
LANA-H2A inh: 2; Hep lipid drop: 13; GSK3 alpha inh: 1; STK33 kinase inh: 29*; GSK3beta inhib: 2

How did Cc1cccc(Nc2nc(N)c([N+](=O)[O-])c(NCCO)n2)c1 do in these assays?
LANA-H2A inh: 7; Hep lipid drop: 5; TAG inh: 12; GSK3 alpha inh: 64*; STK33 kinase inh: 16; GSK3beta inhib: -45

How did Cc1ccc2cc3c(nc2c1)N(c1ccccc1)CC3 do in these assays?
LANA-H2A inh: 1; Hep lipid drop: -36; TAG inh: 13; GSK3 alpha inh: -4; STK33 kinase inh: 1; GSK3beta inhib: -10

What do the screens show for `C=CC(=O)Nc1ccc(Nc2nc(NC3CCC(N(C)C)CC3)nc3c2ncn3C(C)C)cc1` (centres undefined)?
LANA-H2A inh: -3; TAG inh: 113; GSK3 alpha inh: 15; STK33 kinase inh: 81*

What do the screens show for `O=C(CC12CC3CC(CC(Br)(C3)C1)C2)NC1CCCC1`?
LANA-H2A inh: 12*; Hep lipid drop: 9; GSK3 alpha inh: -1; STK33 kinase inh: -2; GSK3beta inhib: 2

What do the screens show for `CCn1c2ccc(/C(C)=N\O)cc2c2cc(/C(C)=N\O)ccc21`?
LANA-H2A inh: 0; TAG inh: 5; GSK3 alpha inh: 2; STK33 kinase inh: 37*; GSK3beta inhib: 1

How did CC(=O)Nc1ccc2c(COC(=O)CC3Sc4ccccc4NC3=O)cc(=O)oc2c1 (centres undefined) do in these assays?
LANA-H2A inh: -7; Hep lipid drop: 0; TAG inh: -11; GSK3 alpha inh: 2; STK33 kinase inh: -1; GSK3beta inhib: 5

How did Cn1c(C(=O)NCc2cccnc2)cc2sc(Cl)cc21 do in these assays?
LANA-H2A inh: 1; Hep lipid drop: -10; GSK3 alpha inh: 5; STK33 kinase inh: 0; GSK3beta inhib: -8

Results for CC(C)C(=O)Nc1ccc(C(=O)NCc2cccnc2)cc1 ?
LANA-H2A inh: -3; Hep lipid drop: -7; GSK3 alpha inh: -4; STK33 kinase inh: -2; GSK3beta inhib: 2

Results for COC(=O)CN=C1OC(=O)N2C(=O)C3=C4[C@@H](C[C@H]5C(=O)N(c6ccccc6)C(=O)[C@H]5[C@H]4[C@@]12Cc1ccccc1)[C@H]1C(=O)N(c2ccccc2)C(=O)[C@H]1[C@H]3C ?
LANA-H2A inh: -3; Hep lipid drop: -29; GSK3 alpha inh: 8; STK33 kinase inh: -1; GSK3beta inhib: 2

How did CC(=O)Nc1ccc(S(=O)(=O)NCCSCc2c(Cl)cccc2Cl)cc1 do in these assays?
LANA-H2A inh: -2; GSK3 alpha inh: -1; STK33 kinase inh: -1; GSK3beta inhib: 0

Results for Cc1ccccc1C(=O)N1CCN(S(=O)(=O)c2cccs2)CC1 ?
LANA-H2A inh: 5; Hep lipid drop: -20; TAG inh: -15; GSK3 alpha inh: 0; STK33 kinase inh: 0; GSK3beta inhib: 0

Assay outcomes as filed in PubChem.
